Legend:
[1] = system: C2C12 mouse muscle myotubes; test: Insulin-induced Akt-2 phosphorylation in C2C12 myotubes; type: cell-based; conditions: 100 nM insulin; CP-55940 5 μM
Method in brief: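 Cultured C2C12 mouse muscle myotubes, mock- or βArr2-siRNA-transfected, exposed to 100 nM insulin with or without the CB1R agonist CP-55940 (5 μM) and test compound (100 nM). Akt phosphorylation by Western blot, β-actin loading control, densitometry quantification; each treatment in duplicate cell aliquots.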

[2] = system: M384S, I105A and M109A mutant hCB1R; test: CP55,940-induced βArr2 recruitment in HEK cells expressing mutant hCB1R; type: cell-based, human; conditions: mutations M384S
[3] = biological target: hCB1R (Homo sapiens, UniProt P21554); type: cell-based
[4] = acute oral 3 mg/kg, male wild-type mice; cited from earlier work
[5] = system: lean wild-type mice; test: Upper GI motility; type: in vivo, mouse
Method in brief: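 Upper gastrointestinal motility by charcoal transit in lean wild-type mice. The CB1R agonist ACEA is given intraperitoneally at 10 mg/kg, with or without test compound. Test compound is also given without agonist to assess motility alone.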

[6] = system: mice; test: Elevated plus maze test; type: in vivo, mouse
Method in brief: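 The elevated plus maze scores anxiety-like behavior in male wild-type mice after acute oral dosing or 28 days of daily oral dosing with test compound or reference antagonist. Mean ± SEM of 4–6 independent experiments.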

[7] = system: mice; test: Hyperambulatory activity in drug-naïve mice; type: in vivo, mouse; conditions: single oral 3 mg/kg, βArr2-KO mice and wild-type littermates

Sequence of hCB1R (P21554 whole entry): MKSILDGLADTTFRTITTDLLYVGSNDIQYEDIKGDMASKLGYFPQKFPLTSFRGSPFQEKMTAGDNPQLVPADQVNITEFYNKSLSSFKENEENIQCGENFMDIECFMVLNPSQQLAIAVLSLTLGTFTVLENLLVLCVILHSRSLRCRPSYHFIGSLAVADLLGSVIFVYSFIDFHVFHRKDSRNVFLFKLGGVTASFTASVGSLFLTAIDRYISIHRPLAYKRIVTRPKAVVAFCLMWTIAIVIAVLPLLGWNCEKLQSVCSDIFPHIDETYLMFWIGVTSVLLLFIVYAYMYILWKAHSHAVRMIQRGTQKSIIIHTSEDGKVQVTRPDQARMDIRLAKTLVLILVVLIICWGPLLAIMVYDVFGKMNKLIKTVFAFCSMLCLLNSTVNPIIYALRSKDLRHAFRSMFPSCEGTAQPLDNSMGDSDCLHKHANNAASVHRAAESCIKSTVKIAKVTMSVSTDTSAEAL

CCCCCCC(C)(C)c1ccc([C@@H]2C[C@H](O)CC[C@H]2CCCO)c(O)c1 [CP-55940]
effect on insulin-induced Akt-2 phosphorylation [1]: significantly inhibited | CP-55940-induced βArr2 recruitment at mutant hCB1R [2]: suppression

CN=C(NS(=O)(=O)c1ccc(Cl)cc1)N1C[C@H](c2ccccc2)C(c2ccc(Cl)cc2)=N1 [ibipinabant]
bias (G/βArr) [3]: ≈ 2 | brain/plasma ratio [4]: 22%

CCCCC/C=C\C/C=C\C/C=C\C/C=C\CCCC(=O)NCCCl [ACEA, arachidonoyl chloroethylamine]
inhibition of upper GI motility ([5]; 10 mg/kg intraperitoneal, lean wild-type mice): 60% | inhibition of upper GI motility, wild-type versus βArr2-KO mice ([5]; ACEA alone): to the same extent

Cc1c(C(=O)NN2CCCCC2)nn(-c2ccc(Cl)cc2Cl)c1-c1ccc(Cl)cc1 [rimonabant]
anxiogenic behavior, elevated plus maze ([6]; acute oral, MRI-1891 up to 30 mg/kg, rimonabant 3 mg/kg): highly anxiogenic | anxiogenic behavior, elevated plus maze ([6]; chronic 28 days, MRI-1891 1 and 10 mg/kg/day, rimonabant 3 mg/kg/day): induced strong anxiety | anxiogenic response, elevated plus maze ([6]; single oral 3 mg/kg, βArr2-KO mice and wild-type littermates): identical, strong anxiogenic responses in both strains | hyperambulatory activity [7]: similar, long-lasting hyperambulatory activity | upper GI motility in the absence of CB1R agonist (in vivo inverse agonism) ([5]; MRI-1891 3 and 10 mg/kg): similar
